An excerpt weighted towards active compounds, which were near 4.1% of everything screened.
RGS4 pot – potentiators or activators of RGS4; HEK293 M3R/inducible RGS4, carbachol calcium flux Fluo4; active compounds read low; B-score at 10 µM; 310,000 tested, 0.92% active;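 active = B-score of the integrated calcium signal more than 4 SD below the library mean, with starting fluorescence not abnormally high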;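 also: negative B-score means reduced calcium response which marks RGS4 activation or potentiation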
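Detection: kinetic calcium fluorescence imaging with Fluo4-AM dye, 2 µM / Material: HEK293 cells with stable M3R and inducible RGS4 / Schedule: recording 10 s baseline at 1 Hz, 100 s post-agonist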
MrgX1 antagonist – antagonists of human MrgX1 receptor. MRGX1-HEK293 calcium flux, Fluo-4, BAM8-22 antagonism; active compounds read low. Q96LB2. B-score at 10 µM. AID 588676. 310,000 tested, 1.3% active;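 active = calcium-response B-score plate-corrected more than 3 library SD below zero, starting fluorescence within 5 deviations, no agonist response on first addition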;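 also: peak minus trough fluorescence over baseline after final BAM8-22 challenge near maximal dose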
MrgX1 ag – human MrgX1 receptor agonism, primary screen; B-score at 10 µM; MrgX1-HEK293 cells, Fluo-4 calcium fluorescence, agonist mode; active compounds read high; 310,000 tested, 0.44% active; Q96LB2;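 active = calcium response B-score plate-corrected fluorescence ratio at least 3 library SD, with starting fluorescence B-score inside 5 SD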
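System – MrgX1-expressing HEK293 cells · Incubation – cells plated overnight, dye loaded 0.5 h 37 °C, 0.5 h room temperature · Technique – kinetic Fluo-4 NW fluorescence of intracellular calcium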
RGS4 block – human RGS4 inhibition | B-score at 10 µM | HEK293 M3R/RGS4 inducible, Fluo-4 calcium flux; active compounds read high; triggered by carbachol at its EC20 | P49798 | 310,000 tested, 0.45% active;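 active = B-score, a plate-corrected calcium signal, over three deviations above library mean, with baseline fluorescence within five deviations of library mean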;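 also: RGS4 expression induced by doxycycline in cells with stable M3 receptor; B-score is computed from the integrated fluorescence ratio over baseline after carbachol; higher B-score means a larger calcium signal and so more RGS4 inhibition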
Target sequence (P49798 whole entry, looked up): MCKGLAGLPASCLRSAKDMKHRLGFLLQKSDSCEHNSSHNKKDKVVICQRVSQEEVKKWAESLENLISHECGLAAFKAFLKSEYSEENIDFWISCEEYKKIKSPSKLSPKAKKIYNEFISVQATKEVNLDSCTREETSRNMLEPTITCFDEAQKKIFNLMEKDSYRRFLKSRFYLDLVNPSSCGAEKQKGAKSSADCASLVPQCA
MrgX1 PAM – allosterically activates human MrgX1 receptor signaling; B-score at 10 µM; MrgX1-HEK293, Fluo-4 calcium flux, FDSS; active compounds read high; 310,000 tested, 0.63% active; AID 588675; Q96LB2;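 active = plate-corrected calcium response at least 3 library SD above typical, normal starting fluorescence, not activating the receptor alone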;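 also: compound read alongside a low EC10 to EC30 dose of BAM8-22 agonist; peak minus trough fluorescence over baseline measured at the second addition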
Kir21 block – inhibitors of mouse Kir2.1 inward-rectifier potassium channel | P35561 | HEK293-Kir2.1, FluxOR thallium flux fluorescence; active compounds read low | B-score at 10 µM | 310,000 tested, 0.85% active;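 active = fluorescence ratio B-score at or below minus 3 SD of library scores, with starting-brightness B-score within 2 SD, cut at about -4.2 in these data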;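 also: channel flux triggered by added potassium and thallium sulfate stimulus; B-score of peak minus minimum fluorescence over baseline after thallium stimulus; more negative B-score means stronger Kir2.1 block with less thallium influx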
Target sequence (P35561 whole entry, looked up): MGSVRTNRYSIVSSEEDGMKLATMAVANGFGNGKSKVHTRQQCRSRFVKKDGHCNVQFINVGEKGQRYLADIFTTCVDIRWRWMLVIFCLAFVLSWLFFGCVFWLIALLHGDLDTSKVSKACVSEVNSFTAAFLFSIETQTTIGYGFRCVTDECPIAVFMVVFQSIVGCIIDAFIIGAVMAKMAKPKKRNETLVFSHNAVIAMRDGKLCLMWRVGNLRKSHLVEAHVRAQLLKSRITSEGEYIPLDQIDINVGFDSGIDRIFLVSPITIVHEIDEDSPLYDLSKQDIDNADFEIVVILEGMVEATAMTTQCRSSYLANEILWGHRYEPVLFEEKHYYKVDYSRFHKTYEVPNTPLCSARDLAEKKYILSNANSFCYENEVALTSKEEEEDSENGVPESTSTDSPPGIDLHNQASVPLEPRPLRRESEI
MrgX1 antag conf – human MrgX1 receptor antagonism, re-confirmation screen; MrgX1-HEK293, BAM8-22 calcium flux, Fluo-4; active compounds read low; shares compounds with MrgX1 antagonist; 2,300 tested, 19% active; AID 602420; remaining BAM8-22 calcium response % of control (active compounds read low), % at 10 µM;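 active = remaining agonist calcium response no higher than 100% minus 3 SD of agonist-only control wells, with starting fluorescence near control levels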;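 also: agonist BAM8-22 given at a near maximal EC90 to ECmax level; peak minus minimum fluorescence divided by baseline after agonist addition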
HEK293 Ca flux – activity in parental HEK293 cells lacking MrgX1; 4,000 tested, 2% active; shares compounds with MrgX1 antagonist; Fluo-4 calcium fluorescence, FDSS; fluorescence ratio F(max-min)/F0 at 10 µM;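 active = duplicate-averaged calcium fluorescence ratio at least three times the standard deviation of buffer wells, a nonspecific response in parental cells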
HEK293 Ca counter – MrgX1 allosteric activator counter-screen hit in parental HEK293 cells; fluorescence ratio F(max-min)/F0 at 10 µM; shares compounds with MrgX1 antagonist; 4,000 tested, 0.4% active; AID 624114; parental HEK293 calcium flux, Fluo-4 fluorescence ratio; active compounds read high;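 active = calcium fluorescence ratio, averaged over duplicates, at least 3 SD of the buffer-well ratio, meaning a nonspecific response in receptor-free cells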;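 also: untransfected parental HEK293 lacking MrgX1 used as counterscreen for MrgX1 allosteric activators; fluorescence change taken during the second addition on a kinetic imager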
HEK293 Ca cntr2 – activity in parental HEK293 cells lacking MrgX1 receptor; shares compounds with MrgX1 antagonist; Fluo-4 calcium fluorescence (FDSS); active compounds read high; fluorescence ratio F(max-min)/F0 at 10 µM; 4,000 tested, 8.7% active; AID 624115;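 active = calcium fluorescence ratio at least three times the spread of buffer wells, meaning a non-specific response in parental cells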
* marks the source's active call; other numbers are inactive results; i = inactive; . = no result shown.

SMILES	RGS4 pot	MrgX1 antagonist	MrgX1 ag	RGS4 block	MrgX1 PAM	Kir21 block	MrgX1 antag conf	HEK293 Ca flux	HEK293 Ca counter	HEK293 Ca cntr2
Cc1cc(C)c(C(=O)OCC(=O)Nc2cccc(S(=O)(=O)N3CCCCC3)c2)c(C)c1	i	-11*	i	i	i	-0.14	i	i	i	i
c1ccc(Nc2nc(-c3ccccn3)cs2)cc1	i	i	i	i	i	1.62	.	.	.	.
Cc1cc(N=Nc2ccccc2C(=O)O)c(C)c(C)c1O	i	-6.95*	i	i	i	2.35	i	i	i	i
O=C(O)c1cc(O)c2c(c1)[C@@H]([C@H]1c3cc(C(=O)O)cc(O)c3C(=O)c3c(O[C@@H]4O[C@H](CO)[C@@H](O)[C@H](O)[C@H]4O)cccc31)c1cccc(OC3O[C@H](CO)[C@@H](O)[C@H](O)[C@H]3O)c1C2=O (some centres undefined)	i	i	i	i	i	0.51	.	.	.	.
CCOC(=O)c1cnc2c(Cl)cccc2c1NCCN(C)C	i	i	i	i	i	0.64	.	.	.	.
O=C(CCc1nc(-c2cccs2)no1)Nc1cnc2ccccc2c1	i	-5.56*	i	i	i	-0.07	83.9%*	i	i	i
COc1cccc(C(=O)Nc2cccc(C(=O)NCC(C)C)c2)c1	i	-6.49*	i	i	i	1.04	i	i	i	i
CCNC(=S)N/N=C/c1ccc(OCC(=O)Nc2ccc(C)cc2)cc1	i	-10.1*	i	i	i	2.24	i	i	i	i
CN1CCN(c2ncnc3c2c(-c2ccccc2)cn3-c2ccc(F)cc2)CC1	i	i	i	i	i	-1.3	.	.	.	.
O=C(NNC1=C(C(=O)C(F)(F)F)CCC1)c1ccccc1O	i	i	i	i	i	-0.47	.	.	.	.
Cc1cc(C(=O)CN2C(=O)NC(C)(c3cccc(Br)c3)C2=O)c(C)n1Cc1ccco1 (centres undefined)	i	i	i	i	i	-0.92	.	.	.	.
Cc1ccc2c(c1)cc(CN(Cc1ccc3c(c1)OCO3)S(=O)(=O)c1ccccc1)c1nnnn12	i	-4.52*	i	i	i	-0.41	i	i	i	i
CCN(C(=O)c1ccc(S(=O)(=O)N2CCC(C)CC2)cc1)C1CCS(=O)(=O)C1 (centres undefined)	i	-4.65*	i	i	i	-1.02	i	i	i	i
CCOC(=O)c1c(C)n(C)c2ccc(O)c(CN3CCN(C)CC3)c12	i	i	i	i	i	-0.52	.	.	.	.
CSc1n[nH]c2nc3c(c(=O)n12)C1(CCCC1)Cc1ccccc1-3	i	-5.44*	i	i	i	-1.13	i	i	i	i
CCN1c2ccccc2-c2nc3ccccc3n2C1c1cccs1 (centres undefined)	i	-6.13*	i	i	i	-0.43	i	i	i	i
CCN(c1cccc(C)c1)S(=O)(=O)c1cc2c3c(c1)CCN3C(=O)CC2	i	-11.5*	i	i	i	-2.58	76.6%*	i	i	i
CCCc1[nH]nc2c1C(/C(C)=C/c1ccccc1)C(C#N)=C(N)O2 (centres undefined)	i	i	i	i	i	0.54	.	.	.	.
Cc1ccc(S(=O)(=O)NCCC(=O)N2CCCCCCC2)cc1C	i	-4.75*	i	i	i	-0.41	i	i	i	i
CC(=O)Nc1ccc(Nc2cc(C)nc3c(-c4ccc(Cl)cc4)cnn23)cc1	i	i	i	i	i	0.22	.	.	.	.
O=C(CSc1nnnn1-c1cccc2c1CCCC2)NC1CCCC1	i	-4.54*	i	i	i	-1.55	i	i	i	i
O=S(=O)(NCc1csc(-c2cccnc2)n1)c1ccc(Cl)s1	i	i	i	i	i	-0.64	.	.	.	.
COc1ccc(C2C3=C(CCCC3=O)Nc3ccc4ncccc4c32)cc1OC (centres undefined)	i	-4.67*	i	i	i	-0.06	i	i	i	i
Cc1ccc(S(=O)(=O)N2CCC(C(=O)N3CCC(C(=O)NCc4cccnc4)CC3)CC2)cc1	i	-6.63*	i	i	i	1.31	85.1%*	i	i	i
CCOC(=O)c1sc(=S)n(C)c1NC(=O)c1ccccc1C	i	i	i	i	i	1.19	.	.	.	.
SMILES	RGS4 pot	MrgX1 antagonist	MrgX1 ag	RGS4 block	MrgX1 PAM	Kir21 block	MrgX1 antag conf	HEK293 Ca flux	HEK293 Ca counter	HEK293 Ca cntr2
CCN1C(=NCc2ccc(OC)cc2)N[C@@H](c2ccccc2)C(C(=O)OC)=C1C	i	i	i	i	i	-2.8	.	.	.	.
CCOCc1nnc(NC(=O)C2c3ccccc3Oc3ccccc32)s1	i	i	i	i	i	-2.13	.	.	.	.
CN(C)S(=O)(=O)c1cccc(NC(=O)COC(=O)COc2ccccc2[N+](=O)[O-])c1	i	i	i	i	i	0.04	.	.	.	.
CC1CN(c2ccccc2)c2nc3c(c(=O)[nH]c(=O)n3C)n2C1 (centres undefined)	i	-6.67*	i	i	i	-0.3	i	i	i	i
Cc1cc2cc3c(cc2nc1SCc1ccccn1)OCCO3	i	-6.5*	i	i	i	-0.29	i	i	i	i
COc1ccc(C2CC(C(F)(F)F)n3nc(C(=O)O)c(Cl)c3N2)cc1OC (centres undefined)	i	-4.54*	i	i	i	0.32	i	i	i	i
Oc1ccc(N2CCN(C(c3ccncc3)c3nnnn3C3CCCC3)CC2)cc1 (centres undefined)	i	-8.08*	i	i	i	0.49	i	i	i	i
Cc1ccc(-n2c(C)cc(/C=c3/sc4nc5ccccc5n4c3=O)c2C)cc1	i	i	i	i	i	0.17	.	.	.	.
O=C(NCCCn1ccnc1)c1cc(S(=O)(=O)N2CCOCC2)c(Cl)cc1Cl	i	-5.12*	i	i	i	-0.6	i	i	i	i
CC1Oc2ccccc2C(=O)N(CC(=O)c2ccc3c(c2)OCCO3)C1=O (centres undefined)	i	i	i	i	i	0.45	.	.	.	.

Source: PubChem (Johns Hopkins Ion Channel Center)
